Values after ≈ are worked out from the molar mass of the structure shown.
Columns and labels:
[1] = biological target: Diacylglycerol O-acyltransferase 1 (Homo sapiens) (UniProt O75907); experiment: Inhibition of human DGAT1 assessed as conversion of [14C]-oleoyl-CoA to [14C]-triglyceride at 1 uM after 10 mins by scintillation counting
[2] = Aqueous solubility of the compound at pH 7.4 after 24 hrs; assay type: physicochemical; conditions: aqueous medium
Mus musculus = experiment: Antiobesity activity in Swiss mouse assessed as reduction in plasma triglyceride level at 3 mg/kg, po measured after 4 hrs by fat tolerance test; assay type: functional; parameters: scale not given: the % may be the effect or the level left
Outline: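 Fasted Swiss mice (4-5 weeks, 25-30 g) gavaged with test compound at 3 mg/kg as a suspension in 0.5% CMC with Tween 80, or with vehicle. Olive oil bolus (10 ml/kg) given 1 h later. Plasma TG measured by kit at 1, 2, 3 and 4 h. AUC0-4h expressed relative to vehicle (100%). Mean ± SEM, n = 8.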

Sequence of Diacylglycerol O-acyltransferase 1 (Homo sapiens) (O75907 whole entry, looked up): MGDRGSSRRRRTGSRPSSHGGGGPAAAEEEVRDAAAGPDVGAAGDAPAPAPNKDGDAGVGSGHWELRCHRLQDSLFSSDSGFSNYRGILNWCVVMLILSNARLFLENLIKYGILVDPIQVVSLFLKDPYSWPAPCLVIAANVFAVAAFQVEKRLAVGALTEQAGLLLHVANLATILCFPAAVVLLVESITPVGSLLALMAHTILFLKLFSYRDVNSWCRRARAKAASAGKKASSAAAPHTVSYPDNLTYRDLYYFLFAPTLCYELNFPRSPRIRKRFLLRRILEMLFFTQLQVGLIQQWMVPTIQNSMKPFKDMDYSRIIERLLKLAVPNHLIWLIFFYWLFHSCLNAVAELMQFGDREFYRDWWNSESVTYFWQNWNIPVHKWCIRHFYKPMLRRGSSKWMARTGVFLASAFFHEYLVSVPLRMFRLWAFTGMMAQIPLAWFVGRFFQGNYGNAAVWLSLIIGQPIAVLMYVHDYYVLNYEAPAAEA

| inhibition [1] | solubility at 24 h [2] | SMILES | Activity (Mus musculus) |
| --- | --- | --- | --- |
| 90% |  | CC(C)[C@H](NC(=O)c1cc(-c2ccc(NC(=O)Nc3ccccc3Cl)cc2)no1)C(=O)O |  |
| 75% |  | CC(C)[C@H](NC(=O)c1nc(-c2ccc(NC(=O)Nc3ccc(F)cc3F)cc2)no1)C(=O)O |  |
| 44% |  | CC(C)[C@H](NC(=O)c1cc(-c2ccc(NC(=O)c3ccc(F)cc3)cc2)no1)C(=O)O |  |
| 91% | 140 µg/mL (≈ 255 µM) | CC(C)[C@H](NC(=O)c1cc(-c2ccc(NC(=O)Nc3ccc(Cl)cc3Oc3ccccc3)cc2)no1)C(=O)O | 35% |
| 85% |  | CC(C)[C@H](NC(=O)c1cc(-c2ccc(NC(=O)Nc3cccc(C(F)(F)F)c3)cc2)no1)C(=O)O |  |
| 80% |  | CC(C)[C@H](NC(=O)c1ncc(-c2ccc(NC(=O)Nc3ccccc3Cl)cc2)o1)C(=O)O |  |
| 40% |  | CC(C)[C@H](NC(=O)c1nc(-c2ccc(NC(=O)Nc3ccc(Cl)cc3)cc2)no1)C(=O)O |  |
|  | 60 µg/mL (≈ 132 µM) | CC(C)[C@H](NC(=O)c1cc(-c2ccc(Nc3nc4ccc(F)cc4s3)cc2)no1)C(=O)O | 29% |
| 78% |  | CC(C)[C@H](NC(=O)c1cc(-c2ccc(NC(=O)Nc3ccc(F)cc3)cc2)no1)C(=O)O |  |
| 90% |  | CC(C)[C@H](NC(=O)c1cc(-c2ccc(NC(=O)Nc3ccc(Cl)cc3F)cc2)no1)C(=O)O |  |
| 69% |  | Cc1ccc(NC(=O)Nc2ccc(-c3cnc(C(=O)N[C@H](C(=O)O)C(C)C)o3)cc2)cc1C |  |
| 70% |  | CC(C)[C@H](NC(=O)c1ncc(-c2ccc(NC(=O)Nc3ccc(Cl)cc3F)cc2)o1)C(=O)O |  |
| 62% |  | CC(C)[C@H](NC(=O)c1nc(-c2ccc(NC(=O)Nc3ccccc3Cl)cc2)no1)C(=O)O |  |
| 75% |  | CC(C)[C@H](NC(=O)c1ncc(-c2ccc(NC(=O)Nc3cccc(C(F)(F)F)c3)cc2)o1)C(=O)O |  |
| 48% |  | CC(C)[C@H](NC(=O)c1nc(-c2ccc(NC(=O)Nc3cccc(C(F)(F)F)c3)cc2)no1)C(=O)O |  |
| 85% |  | CC(C)[C@H](NC(=O)c1cc(-c2ccc(NC(=O)Nc3ccc(F)cc3F)cc2)no1)C(=O)O |  |
| 59% |  | CC(C)[C@H](NC(=O)c1cc(-c2ccc(NC(=O)[C@H](O)c3ccccc3)cc2)no1)C(=O)O |  |

| inhibition [1] | solubility at 24 h [2] | SMILES | Activity (Mus musculus) |
| --- | --- | --- | --- |
| 61% |  | Cc1ccc(NC(=O)Nc2ccc(-c3noc(C(=O)N[C@H](C(=O)O)C(C)C)n3)cc2)cc1 |  |
| 84% |  | CC(C)[C@H](NC(=O)c1cc(-c2ccc(NC(=O)Nc3cccc(Cl)c3)cc2)no1)C(=O)O |  |
| 61% |  | CC(C)[C@H](NC(=O)c1nc(-c2ccc(NC(=O)Nc3ccc(F)cc3)cc2)no1)C(=O)O |  |
| 16% |  | CC(C)[C@H](NC(=O)c1cc(-c2ccc(NC(=O)C(=O)Nc3cccc(C(F)(F)F)c3)cc2)no1)C(=O)O |  |
| 18% |  | CC(C)[C@H](NC(=O)c1cc(-c2ccc(OCc3ccc(F)cc3)cc2)no1)C(=O)O |  |
| 71% |  | CC(C)[C@H](NC(=O)c1nc(-c2ccc(NC(=O)Nc3cccc(Cl)c3)cc2)no1)C(=O)O |  |
| 26% |  | Cc1ccccc1S(=O)(=O)NC(=O)Nc1ccc(-c2cc(C(=O)N[C@H](C(=O)O)C(C)C)on2)cc1 |  |
| 83% |  | Cc1ccc(NC(=O)Nc2ccc(-c3cc(C(=O)N[C@H](C(=O)O)C(C)C)on3)cc2)cc1C |  |
| 23% |  | CC(C)[C@H](NC(=O)c1cc(-c2ccc(NS(=O)(=O)c3c(F)cccc3F)cc2)no1)C(=O)O |  |
|  | 10 µg/mL (≈ 21.6 µM) | CC(C)[C@H](NC(=O)c1ccc(-c2ccc(Nc3nc4ccc(F)cc4s3)cc2)cc1)C(=O)O | 84% |
| 91% |  | CC(C)[C@H](NC(=O)c1ncc(-c2ccc(NC(=O)Nc3ccc(Cl)cc3Oc3ccccc3)cc2)o1)C(=O)O |  |
| 72% |  | CC(C)[C@H](NC(=O)c1ncc(-c2ccc(NC(=O)Nc3cccc(Cl)c3)cc2)o1)C(=O)O |  |
|  | 430 µg/mL (≈ 950 µM) | COc1ccc(NC(=O)Nc2ccc(-c3cc(C(=O)N[C@H](C(=O)O)C(C)C)on3)cc2)cc1 | 90% |
| 59% |  | CC(C)[C@H](NC(=O)c1ncc(-c2ccc(NC(=O)Nc3ccc(Cl)cc3)cc2)o1)C(=O)O |  |
| 72% |  | CC(C)[C@H](NC(=O)c1cc(-c2ccc(NC(=S)Nc3ccccc3F)cc2)no1)C(=O)O |  |
| 84% |  | CC(C)[C@H](NC(=O)c1cc(-c2ccc(NC(=O)Nc3ccc(Cl)cc3)cc2)no1)C(=O)O |  |
| 80% | 380 µg/mL (≈ 871 µM) | Cc1ccc(NC(=O)Nc2ccc(-c3cc(C(=O)N[C@H](C(=O)O)C(C)C)on3)cc2)cc1 | 79% |

Reference: ChEMBL document CHEMBL2040747, “Synthesis and biological evaluation of isoxazole, oxazole, and oxadiazole containing heteroaryl analogs of biaryl ureas as DGAT1 inhibitors” (Eur J Med Chem, 2012)
